Test results from ChEMBL document CHEMBL3407388, “Synthesis, anticancer activity and molecular docking studies on a series of heterocyclic trans-cyanocombretastatin analogues as antitubulin agents” (2015).

How the values were obtained:
Assay type in all cases: functional
[1] = tested on: SF-268; assay: Cytotoxicity against human SF268 cells assessed as growth inhibition after 48 hrs by SRB assay; conditions: SF-268, 48 h
In short: (§1)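 NCI 60-cell panel; compounds passing a single-dose screen (10−5 M, 48 h) were tested at five 10-fold dilutions (10−4 to 10−8 M) with 48 h drug exposure. GI50 is the molar concentration giving 50% reduction in net cell growth relative to cell numbers on day 0.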

[2] = tested on: DU-145; assay: Cytotoxicity against human DU145 cells assessed as growth inhibition after 48 hrs by SRB assay; conditions: DU-145, 48 h; in short: as §1
[3] = tested on: SW-620; assay: Cytotoxicity against human SW620 cells assessed as growth inhibition after 48 hrs by SRB assay; conditions: SW-620, 48 h
[4] = tested on: NCI-H226; assay: Cytotoxicity against human NCI-H226 cells assessed as growth inhibition after 48 hrs by SRB assay; conditions: NCI-H226, 48 h; in short: as §1
[5] = tested on: MOLT-4; assay: Cytotoxicity against human MOLT4 cells assessed as growth inhibition after 48 hrs by SRB assay; conditions: MOLT-4, 48 h; in short: as §1
[6] = tested on: MCF7; assay: Cytotoxicity against human MCF7 cells assessed as growth inhibition after 48 hrs by SRB assay; conditions: MCF7, 48 h; in short: as §1
[7] = Cytotoxicity against human Hs578T cells assessed as growth inhibition after 48 hrs by SRB assay; conditions: Hs-578T; in short: as §1
[8] = Cytotoxicity against human HCT15 cells assessed as growth inhibition after 48 hrs by SRB assay; conditions: HCT-15, 48 h; in short: as §1
[9] = tested on: KM12; assay: Cytotoxicity against human KM12 cells assessed as growth inhibition after 48 hrs by SRB assay; conditions: KM12, 48 h; in short: as §1
[10] = tested on: MDA-MB-435; assay: Cytotoxicity against human MDA-MB-435 cells assessed as growth inhibition after 48 hrs by SRB assay; conditions: MDA-MB-435, 48 h; in short: as §1
[11] = tested on: RXF 393; assay: Cytotoxicity against human RXF393 cells assessed as growth inhibition after 48 hrs by SRB assay; conditions: RXF 393, 48 h; in short: as §1
[12] = Cytotoxicity against human HCT116 cells assessed as growth inhibition after 48 hrs by SRB assay; conditions: HCT-116, 48 h; in short: as §1
[13] = tested on: COLO 205; assay: Cytotoxicity against human COLO205 cells assessed as growth inhibition after 48 hrs by SRB assay; conditions: COLO 205, 48 h; in short: as §1
[14] = tested on: TK-10; assay: Cytotoxicity against human TK10 cells assessed as growth inhibition after 48 hrs by SRB assay; conditions: TK-10, 48 h
[15] = tested on: MDA-MB-231; assay: Cytotoxicity against human MDA-MB-231 cells assessed as growth inhibition after 48 hrs by SRB assay; conditions: MDA-MB-231, 48 h; in short: as §1
[16] = tested on: HL-60(TB); assay: Cytotoxicity against human HL-60(TB) cells assessed as growth inhibition after 48 hrs by SRB assay; conditions: HL-60, 48 h
In short: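 NCI 60-cell panel, leukemia subpanel. Five-dose screen at 10-fold dilutions from 10−4 to 10−8 M with 48 h drug exposure. GI50 is the molar concentration giving 50% reduction in net cell growth compared with cell numbers on day 0.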

[17] = Cytotoxicity against human PC3 cells assessed as growth inhibition after 48 hrs by SRB assay; conditions: PC-3, 48 h; in short: as §1
[18] = tested on: K562; assay: Cytotoxicity against human K562 cells assessed as growth inhibition after 48 hrs by SRB assay; conditions: K562, 48 h; in short: as §1
[19] = Cytotoxicity against human OVCAR3 cells assessed as growth inhibition after 48 hrs by SRB assay; conditions: OVCAR-3, 48 h; in short: as §1
[20] = tested on: NCI-H460; assay: Cytotoxicity against human NCI-H460 cells assessed as growth inhibition after 48 hrs by SRB assay; conditions: NCI-H460, 48 h; in short: as §1
[21] = tested on: 786-0; assay: Cytotoxicity against human 786-0 cells assessed as growth inhibition after 48 hrs by SRB assay; conditions: 786-0, 48 h; in short: as §1
[22] = Cytotoxicity against human OVCAR4 cells assessed as growth inhibition after 48 hrs by SRB assay; conditions: OVCAR-4, 48 h; in short: as §1
[23] = Cytotoxicity against human NCI-ADR-RES cells assessed as growth inhibition after 48 hrs by SRB assay; in short: as §1
[24] = tested on: LOX IMVI; assay: Cytotoxicity against human LOXIMVI cells assessed as growth inhibition after 48 hrs by SRB assay; in short: as §1
[25] = tested on: HCC 2998; assay: Cytotoxicity against human HCC2998 cells assessed as growth inhibition after 48 hrs by SRB assay; conditions: HCC 2998, 48 h; in short: as §1
[26] = tested on: SNB-75; assay: Cytotoxicity against human SNB75 cells assessed as growth inhibition after 48 hrs by SRB assay; conditions: SNB-75, 48 h
[27] = tested on: HT-29; assay: Cytotoxicity against human HT-29 cells assessed as growth inhibition after 48 hrs by SRB assay; conditions: HT-29, 48 h; in short: as §1
[28] = tested on: RPMI-8226; assay: Cytotoxicity against human RPMI8226 cells assessed as growth inhibition after 48 hrs by SRB assay; conditions: RPMI-8226, 48 h; in short: as §1
[29] = tested on: SK-MEL-5; assay: Cytotoxicity against human SK-MEL-5 cells assessed as growth inhibition after 48 hrs by SRB assay; conditions: SK-MEL-5, 48 h; in short: as §1
[30] = Cytotoxicity against human OVCAR5 cells assessed as growth inhibition after 48 hrs by SRB assay; conditions: OVCAR-5, 48 h; in short: as §1
[31] = tested on: BT-549; assay: Cytotoxicity against human BT549 cells assessed as growth inhibition after 48 hrs by SRB assay; conditions: BT-549, 48 h; in short: as §1
[32] = Cytotoxicity against human UACC62 cells assessed as growth inhibition after 48 hrs by SRB assay; conditions: UACC-62, 48 h
[33] = tested on: SNB-19; assay: Cytotoxicity against human SNB19 cells assessed as growth inhibition after 48 hrs by SRB assay; conditions: SNB-19, 48 h; in short: as §1
[34] = tested on: SN12C; assay: Cytotoxicity against human SN12C cells assessed as growth inhibition after 48 hrs by SRB assay; in short: as §1
[35] = Cytotoxicity against human UO31 cells assessed as growth inhibition after 48 hrs by SRB assay; conditions: UO-31, 48 h
[36] = Cytotoxicity against human OVCAR8 cells assessed as growth inhibition after 48 hrs by SRB assay; conditions: OVCAR-8, 48 h; in short: as §1
[37] = tested on: M14; assay: Cytotoxicity against human M14 cells assessed as growth inhibition after 48 hrs by SRB assay; conditions: M14, 48 h; in short: as §1
[38] = tested on: CAKI-1; assay: Cytotoxicity against human Caki1 cells assessed as growth inhibition after 48 hrs by SRB assay; conditions: CAKI-1, 48 h; in short: as §1
[39] = tested on: IGROV-1; assay: Cytotoxicity against human IGROV1 cells assessed as growth inhibition after 48 hrs by SRB assay; conditions: IGROV-1, 48 h; in short: as §1
[40] = tested on: SK-OV-3; assay: Cytotoxicity against human SKOV3 cells assessed as growth inhibition after 48 hrs by SRB assay; conditions: SK-OV-3, 48 h; in short: as §1
[41] = tested on: A498; assay: Cytotoxicity against human A498 cells assessed as growth inhibition after 48 hrs by SRB assay; conditions: A498, 48 h; in short: as §1
[42] = tested on: SF-295; assay: Cytotoxicity against human SF295 cells assessed as growth inhibition after 48 hrs by SRB assay; conditions: SF-295, 48 h; in short: as §1
[43] = tested on: U-251; assay: Cytotoxicity against human U251 cells assessed as growth inhibition after 48 hrs by SRB assay; conditions: U-251, 48 h

For COc1cc(/C(C#N)=C/c2cc3ccccc3o2)cc(OC)c1OC, the GI50 [1] was 247 nM, the GI50 [2] was under 10 nM and the GI50 [3] was under 10 nM. For the same compound, the GI50 [4] was under 10 nM, the GI50 [5] was 47 nM and the GI50 [6] was 23 nM. The GI50 [7] was under 10 nM, the GI50 [8] was under 10 nM and the GI50 [9] was under 10 nM. It also gave a GI50 [10] of under 10 nM, a GI50 [11] of under 10 nM and a GI50 [12] of under 10 nM. For the same compound, the GI50 [13] was under 10 nM, the GI50 [14] was 73600 nM and the GI50 [15] was 28 nM. It also gave a GI50 [16] of under 10 nM, a GI50 [17] of under 10 nM and a GI50 [18] of under 10 nM. For the same compound, the GI50 [19] was under 10 nM, the GI50 [20] was under 10 nM and the GI50 [21] was under 10 nM. For the same compound, the GI50 [22] was 39 nM, the GI50 [23] was under 10 nM and the GI50 [24] was under 10 nM. The GI50 [25] was 10 nM, the GI50 [26] was under 10 nM and the GI50 [27] was under 10 nM. It also gave a GI50 [28] of 19 nM, a GI50 [29] of under 10 nM and a GI50 [30] of 42 nM. It also gave a GI50 [31] of 29 nM, a GI50 [32] of under 10 nM and a GI50 [33] of under 10 nM. It also gave a GI50 [34] of under 10 nM, a GI50 [35] of 2290 nM and a GI50 [36] of under 10 nM. The GI50 [37] was under 10 nM, the GI50 [38] was under 10 nM and the GI50 [39] was 22 nM. It also gave a GI50 [40] of under 10 nM, a GI50 [41] of under 10 nM and a GI50 [42] of under 10 nM. It also gave a GI50 [43] of under 10 nM.
COc1cc(/C(C#N)=C/c2cc3ccccc3[nH]2)cc(OC)c1OC showed a GI50 [1] of 15 nM, a GI50 [2] of under 10 nM and a GI50 [3] of under 10 nM. For the same compound, the GI50 [4] was under 10 nM, the GI50 [5] was 23 nM and the GI50 [6] was 16 nM. For the same compound, the GI50 [7] was under 10 nM, the GI50 [8] was under 10 nM and the GI50 [9] was under 10 nM. It also gave a GI50 [10] of under 10 nM, a GI50 [11] of under 10 nM and a GI50 [12] of under 10 nM. For the same compound, the GI50 [13] was 16 nM, the GI50 [14] was under 10 nM and the GI50 [15] was 14 nM. It also gave a GI50 [16] of under 10 nM, a GI50 [17] of under 10 nM and a GI50 [18] of under 10 nM. It also gave a GI50 [19] of under 10 nM, a GI50 [20] of under 10 nM and a GI50 [21] of under 10 nM. It also gave a GI50 [22] of 15200 nM, a GI50 [23] of under 10 nM and a GI50 [24] of under 10 nM. For the same compound, the GI50 [25] was 18 nM, the GI50 [26] was under 10 nM and the GI50 [27] was under 10 nM. It also gave a GI50 [28] of under 10 nM, a GI50 [29] of under 10 nM and a GI50 [30] of 80 nM. For the same compound, the GI50 [31] was under 10 nM, the GI50 [32] was under 10 nM and the GI50 [33] was under 10 nM. It also gave a GI50 [34] of under 10 nM, a GI50 [35] of under 10 nM and a GI50 [36] of under 10 nM. For the same compound, the GI50 [37] was under 10 nM, the GI50 [38] was under 10 nM and the GI50 [39] was under 10 nM. For the same compound, the GI50 [40] was under 10 nM, the GI50 [41] was under 10 nM and the GI50 [42] was under 10 nM. It also gave a GI50 [43] of under 10 nM.
